How the values were obtained:
[1] = Hemolytic activity against human erythrocytes assessed as hemolysis incubated for 3 hrs by spectrophotometric analysis relative to control; assay type: ADME, cell-based, Erythrocyte; settings: read-out: Activity
Summary of the method: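 Citrated human blood (n=3) centrifuged at 2500 rpm for 15 min. The erythrocyte pellet is washed three times and resuspended in PBS pH 7.4. Compounds are incubated with the erythrocytes for 3 h at 37 °C. After centrifugation, released hemoglobin is read at 540 nm. Controls are 1% DMSO (negative) and 1% Triton X-100 (positive). Below 10% counts as non-hemolytic.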

[2] = system: Plasma; experiment: Anticoagulant activity in human plasma assessed as activated partial thromboplastin time at 100 uM; assay type: functional
Summary of the method: (§1)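 Human platelet-poor plasma from whole blood (n=3) by differential centrifugation, run on a coagulation analyzer. Compounds at 100 µM incubated with plasma 15 min at room temperature, then 2 min at 37 °C. For aPTT, cephalin is added for 2 min and clotting is started with 0.025 M CaCl2. For PT, PBS is added for 3 min and clotting is started with calcium thromboplastin. Clotting time is read in seconds at 37 °C. Negative control is 1% DMSO; positive control is 100 µM rivaroxaban.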

[3] = system: Vero; experiment: Cytotoxicity against African green monkey Vero cells at 10 uM measured after 48 hrs by MTT assay relative to control; assay type: cell-based; settings: chlorocebus sabaeus
Summary of the method: (§2)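 Vero cells grown at 37 °C in 5% CO2 in medium with 10% inactivated FBS. Cells seeded at 3.2×10^4 per well and grown 24 h, then exposed to compounds for 48 h (n = 4). Control is DMEM with 10% FBS and 1% DMSO. MTT (2.5 mg/mL solution) is added for 3 h, formazan is dissolved in DMSO and absorbance is read at 570 nm. Viability is given as % of untreated cells, mean ± SD.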

[4] = system: Plasma; experiment: Anticoagulant activity in human plasma assessed as prothrombin time at 100 uM; assay type: functional; summary of the method: as §1
[5] = Genotoxicity in Salmonella typhimurium TA100 at 10 to 500 uM by AMES test; assay type: toxicity; settings: salmonella enterica subsp. enterica serovar typhimurium, dose 10-500 µM
Summary of the method: (§3)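 Ames reverse mutation to histidine prototrophy using S. typhimurium TA97, TA98, TA100 and TA102. Compounds are dissolved in DMSO and tested at 10, 100 and 500 µM.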

[6] = Mutagenicity in Escherichia coli PQ35 at 10 to 500 uM by SOS-chromotest; assay type: toxicity; settings: dose 10-500 µM
Summary of the method: (§4)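 SOS chromotest spot assay with E. coli PQ35 and PQ37. An overnight culture is diluted in LB and grown at 37 °C to 2×10^8 bacteria/mL. Then 0.1 mL is mixed in top agar and poured on M63 plates. 10 µL of compound in DMSO (10, 100 or 500 µM) is spotted centrally and plates are incubated overnight at 37 °C. A blue ring around the inhibition zone indicates genotoxicity. Run in triplicate with 4-NQO as positive control.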

[7] = Genotoxicity in Salmonella typhimurium TA97 at 10 to 500 uM by AMES test; assay type: toxicity; settings: salmonella enterica subsp. enterica serovar typhimurium, dose 10-500 µM; summary of the method: as §3
[8] = Mutagenicity in Escherichia coli PQ37 at 10 to 500 uM by SOS-chromotest; assay type: toxicity; settings: dose 10-500 µM; summary of the method: as §4
[9] = system: Vero; experiment: Cytotoxicity against African green monkey Vero cells at 100 uM measured after 48 hrs by MTT assay relative to control; assay type: cell-based; settings: chlorocebus sabaeus; summary of the method: as §2
[10] = system: Plasma; experiment: Antiplatelet activity in human platelet-rich plasma assessed as inhibition of arachidonic acid-induced platelet aggregation by turbidimetric method; assay type: functional
Summary of the method: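 Platelet-rich and platelet-poor plasma prepared from human whole blood (n=3) by differential centrifugation. Compounds pre-incubated in PRP for 2 min, then aggregation is induced with 500 µM arachidonic acid and followed turbidimetrically in an aggregometer. IC50 is determined from several concentrations, in triplicate. Acetylsalicylic acid is the positive control; 1% DMSO vehicle is the negative control.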

[11] = Genotoxicity in Salmonella typhimurium TA102 at 10 to 500 uM by AMES test; assay type: toxicity; settings: salmonella enterica subsp. enterica serovar typhimurium, dose 10-500 µM; summary of the method: as §3
[12] = Genotoxicity in Salmonella typhimurium TA98 at 10 to 500 uM by AMES test; assay type: toxicity; settings: salmonella enterica subsp. enterica serovar typhimurium, dose 10-500 µM; summary of the method: as §3
[13] = target: T1, Prostaglandin G/H synthase 2 (Homo sapiens) (UniProt P35354); experiment: Inhibition of human COX-2 assessed as peroxidase activity using arachidonic acid as substrate at 50 uM by colorimetric method
T1 sequence (whole entry): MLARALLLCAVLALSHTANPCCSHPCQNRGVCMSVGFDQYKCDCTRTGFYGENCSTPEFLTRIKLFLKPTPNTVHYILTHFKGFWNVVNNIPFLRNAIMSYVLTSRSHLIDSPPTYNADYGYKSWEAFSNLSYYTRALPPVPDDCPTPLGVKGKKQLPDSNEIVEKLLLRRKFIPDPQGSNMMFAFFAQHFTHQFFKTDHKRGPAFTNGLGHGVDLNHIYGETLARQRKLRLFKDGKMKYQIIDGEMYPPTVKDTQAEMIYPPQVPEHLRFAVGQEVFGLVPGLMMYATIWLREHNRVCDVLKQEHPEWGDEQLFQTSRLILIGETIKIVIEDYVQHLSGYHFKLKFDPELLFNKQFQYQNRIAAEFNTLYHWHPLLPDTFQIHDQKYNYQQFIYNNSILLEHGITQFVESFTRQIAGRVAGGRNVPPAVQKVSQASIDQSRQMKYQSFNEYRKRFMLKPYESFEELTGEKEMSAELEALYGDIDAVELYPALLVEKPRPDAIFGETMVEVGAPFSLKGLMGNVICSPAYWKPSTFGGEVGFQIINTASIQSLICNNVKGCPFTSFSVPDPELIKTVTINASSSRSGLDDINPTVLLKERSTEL
Summary of the method: (§5)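 Colorimetric COX inhibitor screening kit measuring cyclooxygenase peroxidase activity on arachidonic acid substrate, read as oxidized TMPD at 590 nm. Compound stocks are made in DMSO. IC50 is the mean of at least three independent measurements. Percent inhibition is taken at the highest final inhibitor concentration, 50 µM.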

[14] = target: T2, Prostaglandin G/H synthase 1 (Ovis aries, UniProt P05979); experiment: Inhibition of ovine COX-1 assessed as peroxidase activity using arachidonic acid as substrate by colorimetric method; summary of the method: as §5
T2 sequence (P05979 whole entry): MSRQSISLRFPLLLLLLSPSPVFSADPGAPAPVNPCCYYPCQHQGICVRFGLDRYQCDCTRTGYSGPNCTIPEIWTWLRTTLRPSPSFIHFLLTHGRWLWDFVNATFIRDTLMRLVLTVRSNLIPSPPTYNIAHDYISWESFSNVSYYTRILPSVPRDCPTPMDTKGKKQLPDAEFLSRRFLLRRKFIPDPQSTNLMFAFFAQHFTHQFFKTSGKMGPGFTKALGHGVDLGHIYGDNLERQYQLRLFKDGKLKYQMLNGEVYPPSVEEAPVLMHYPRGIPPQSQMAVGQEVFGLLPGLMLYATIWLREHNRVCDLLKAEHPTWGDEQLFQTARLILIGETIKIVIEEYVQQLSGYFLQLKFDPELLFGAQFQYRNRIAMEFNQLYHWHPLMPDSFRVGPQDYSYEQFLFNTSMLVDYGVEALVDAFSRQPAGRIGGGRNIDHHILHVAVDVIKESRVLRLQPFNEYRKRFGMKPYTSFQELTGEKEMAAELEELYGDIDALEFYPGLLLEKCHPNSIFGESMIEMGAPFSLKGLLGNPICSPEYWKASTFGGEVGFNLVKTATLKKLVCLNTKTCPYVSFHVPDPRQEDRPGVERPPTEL

[15] = target: T3, Prostaglandin G/H synthase 1 (Ovis aries) (UniProt P05979); experiment: Inhibition of ovine COX-1 assessed as peroxidase activity using arachidonic acid as substrate at 50 uM by colorimetric method; summary of the method: as §5
T3 sequence (whole entry): T2 sequence (P05979 whole entry)

[16] = target: T4, Prostaglandin G/H synthase 2 (Homo sapiens, UniProt P35354); experiment: Inhibition of human COX-2 assessed as peroxidase activity using arachidonic acid as substrate by colorimetric method; summary of the method: as §5
T4 sequence (P35354 whole entry): T1 sequence (whole entry)

[17] = Selectivity index, ratio of IC50 for human COX-2 to IC50 for ovine COX-1
Summary of the method: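 Selectivity index is calculated as COX-2 IC50 divided by COX-1 IC50, each taken from the colorimetric TMPD peroxidase assay with arachidonic acid substrate.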

IC50 [10] [nM]	inhibition [13] [%]	IC50 [14] [nM]	inhibition [15] [%]	IC50 [16] [nM]	Ratio IC50 [17]	SMILES	hemolysis at 3 h [1] [%]	APTT [2] [s]	Activity [3] [%]	PT [4] [s]	Activity [5]	Activity [6]	Activity [7]	Activity [8]	Activity [9] [%]	Activity [11]	Activity [12]
450						COc1ccc(-c2noc(CC(=O)O)c2-c2ccc(OC)cc2)cc1 [MOFEZOLAC]	0	50.8	97	14.2	Non-Toxic	Non-Toxic	Non-Toxic	Non-Toxic	91	Non-Toxic	Non-Toxic
	71	75	85	300	4	COc1ccc(-c2noc(CC(=O)Nc3ccc(-c4ccc(N)cc4)cc3)c2-c2ccc(OC)cc2)cc1											
910		150	85	> 50000	> 333	COc1ccc(-c2noc(CC(=O)Nc3ccc(NC(=O)Cc4onc(-c5ccc(OC)cc5)c4-c4ccc(OC)cc4)cc3)c2-c2ccc(OC)cc2)cc1	0	47.5	98	15.5	Non-Toxic	Non-Toxic	Non-Toxic	Non-Toxic	97	Non-Toxic	Non-Toxic
	61		57	800	0.05	CCCCC/C=C\C/C=C\C/C=C\C/C=C\CCCC(=O)NCCCCNC(=O)Cc1onc(-c2ccc(OC)cc2)c1-c1ccc(OC)cc1											
	79	24000	74	500	0.02	COc1ccc(-c2noc(CC(=O)Nc3ccc(N)cc3)c2-c2ccc(OC)cc2)cc1											
	51	950	100	3500	3.7	COc1ccc(-c2noc(CC(=O)NCCCCN)c2-c2ccc(OC)cc2)cc1											
1110						CC(=O)Oc1ccccc1C(=O)O [ASPIRIN]	0	50.3	100	14.6	Non-Toxic	Non-Toxic	Non-Toxic	Non-Toxic	95	Non-Toxic	Non-Toxic
440		80	73	> 50000	> 625	COc1ccc(-c2noc(CC(=O)Nc3ccc(-c4ccc(NC(=O)Cc5onc(-c6ccc(OC)cc6)c5-c5ccc(OC)cc5)cc4)cc3)c2-c2ccc(OC)cc2)cc1	0	46.5	100	15.1	Non-Toxic	Non-Toxic	Non-Toxic	Non-Toxic	92	Non-Toxic	Non-Toxic
	45	13	75	120	9	COc1ccc(-c2noc(CC(=O)NCCNC(=O)Cc3onc(-c4ccc(OC)cc4)c3-c3ccc(OC)cc3)c2-c2ccc(OC)cc2)cc1											
		9000	50	> 50000	> 5.5	COc1ccc(-c2noc(CC(=O)NCCCCCCNC(=O)Cc3onc(-c4ccc(OC)cc4)c3-c3ccc(OC)cc3)c2-c2ccc(OC)cc2)cc1											
		> 50000		> 50000		COc1ccc(-c2noc(CC(=O)NCc3ccc(CNC(=O)Cc4onc(-c5ccc(OC)cc5)c4-c4ccc(OC)cc4)cc3)c2-c2ccc(OC)cc2)cc1											
		7100	40	> 50000	> 7	COc1ccc(-c2noc(CC(=O)NCCCCCCCCCCCCNC(=O)Cc3onc(-c4ccc(OC)cc4)c3-c3ccc(OC)cc3)c2-c2ccc(OC)cc2)cc1											
760	60	17000	50	90	0.005	CCCCC/C=C\C/C=C\C/C=C\C/C=C\CCCC(=O)Nc1ccc(-c2ccc(NC(=O)Cc3onc(-c4ccc(OC)cc4)c3-c3ccc(OC)cc3)cc2)cc1	0.14	48	94	14.6	Non-Toxic	Non-Toxic	Non-Toxic	Non-Toxic	84	Non-Toxic	Non-Toxic
		5500	74	> 50000	> 9	COc1ccc(-c2noc(CC(=O)NCCCCNC(=O)Cc3onc(-c4ccc(OC)cc4)c3-c3ccc(OC)cc3)c2-c2ccc(OC)cc2)cc1											
610		50	66	> 50000		CCCCC/C=C\C/C=C\C/C=C\C/C=C\CCCC(=O)Nc1ccc(NC(=O)Cc2onc(-c3ccc(OC)cc3)c2-c2ccc(OC)cc2)cc1	0	55.6	93	15.3					79		

From ChEMBL document CHEMBL4706621, “An attempt to chemically state the cross-talk between monomers of COX homodimers by double/hybrid inhibitors mofezolac-spacer-mofezolac and mofezolac-spacer-arachidonic acid” (Eur J Med Chem, 2021)
